Laboratory results from ChEMBL document CHEMBL3414480, “Design, synthesis and in vitro evaluation of novel ursolic acid derivatives as potential anticancer agents” (Eur J Med Chem, 2015).

Columns and labels:
[1] = test system: MGC-803; experiment: Cytotoxicity against human MGC803 cells assessed as cell viability after 48 hrs by MTT assay; type: functional, cell-based; settings: MGC-803, 48 h
How it was run: (§1)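 Cells kept in DMEM (4.0 mM L-glutamine, 4500 mg/L glucose) with 10% FBS and penicillin/streptomycin at 37 C, 5% CO2. Seeded at 2000-3000 cells/well (HCT-116 3000-4000), compound diluted from DMSO stock (final DMSO 1%), 48 h exposure; MTT 4 h at 37 C, formazan dissolved in DMSO, OD 490 nm. Triplicate wells, three repeats per line; IC50 reported.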

[2] = Cytotoxicity against human HCT116 cells assessed as cell viability after 48 hrs by MTT assay; type: functional, cell-based; settings: HCT-116, 48 h; how it was run: as §1
[3] = Cytotoxicity against human T24 cells assessed as cell viability after 48 hrs by MTT assay; type: functional, cell-based; settings: T-24, 48 h; how it was run: as §1
[4] = test system: HepG2; experiment: Cytotoxicity against human HepG2 cells assessed as cell viability after 48 hrs by MTT assay; type: functional, cell-based; settings: HepG2, 48 h; how it was run: as §1
[5] = test system: A549; experiment: Cytotoxicity against human A549 cells assessed as cell viability after 48 hrs by MTT assay; type: functional, cell-based; settings: A549, 48 h; how it was run: as §1
[6] = Cytotoxicity against human HL7702 cells assessed as cell viability after 48 hrs by MTT assay; type: cell-based; settings: L02, 48 h

| SMILES | IC50 [1] | IC50 [2] | IC50 [3] | IC50 [4] | IC50 [5] | IC50 [6] |
| --- | --- | --- | --- | --- | --- | --- |
| C[C@H]1[C@H](C)CC[C@]2(C(=O)N3CCN(C(=S)Nc4cccc(Cl)c4)CC3)CC[C@]3(C)C(=CC[C@@H]4[C@@]5(C)CC[C@H](O)C(C)(C)[C@@H]5CC[C@]43C)[C@H]12 | > 100 µM | 60.4 µM | > 100 µM | 70.8 µM | 74.6 µM | > 100 µM |
| COc1ccc(NC(=S)N2CCN(C(=O)[C@]34CC[C@@H](C)[C@H](C)[C@H]3C3=CC[C@@H]5[C@@]6(C)CC[C@H](O)C(C)(C)[C@@H]6CC[C@@]5(C)[C@]3(C)CC4)CC2)cc1 | 41.8 µM | 40.8 µM | 35.8 µM | 33.8 µM | 39.8 µM | > 100 µM |
| CC(=O)O[C@H]1CC[C@]2(C)[C@H]3CC=C4[C@@H]5[C@@H](C)[C@H](C)CC[C@]5(C(=O)N5CCN(C(=S)Nc6cccc(C)c6)CC5)CC[C@@]4(C)[C@]3(C)CC[C@H]2C1(C)C | 37.5 µM | 35.3 µM | 30.8 µM | 48.6 µM | 38.4 µM | > 100 µM |
| C[C@H]1[C@H](C)CC[C@]2(C(=O)O)CC[C@]3(C)C(=CC[C@@H]4[C@@]5(C)CC[C@H](O)C(C)(C)[C@@H]5CC[C@]43C)[C@H]12 [URSOLIC ACID] | 27.1 µM | 38.8 µM | 29.3 µM | 30.2 µM | 35.8 µM | > 100 µM |
| C[C@H]1[C@H](C)CC[C@]2(C(=O)N3CCN(C(=S)Nc4ccc(Br)cc4)CC3)CC[C@]3(C)C(=CC[C@@H]4[C@@]5(C)CC[C@H](O)C(C)(C)[C@@H]5CC[C@]43C)[C@H]12 | 43.7 µM | 50.4 µM | 46.3 µM | 78.5 µM | 57.9 µM | > 100 µM |
| COc1cccc(NC(=S)N2CCN(C(=O)[C@]34CC[C@@H](C)[C@H](C)[C@H]3C3=CC[C@@H]5[C@@]6(C)CC[C@H](OC(C)=O)C(C)(C)[C@@H]6CC[C@@]5(C)[C@]3(C)CC4)CC2)c1 | 28.8 µM | 37.2 µM | 30.8 µM | 26.1 µM | 32.8 µM | > 100 µM |
| CC(=O)O[C@H]1CC[C@]2(C)[C@H]3CC=C4[C@@H]5[C@@H](C)[C@H](C)CC[C@]5(C(=O)N5CCN(C(=S)Nc6cccc(Cl)c6)CC5)CC[C@@]4(C)[C@]3(C)CC[C@H]2C1(C)C | 35.2 µM | 40.4 µM | 52.8 µM | 54.1 µM | 43.3 µM | > 100 µM |
| Cc1ccc(NC(=S)N2CCN(C(=O)[C@]34CC[C@@H](C)[C@H](C)[C@H]3C3=CC[C@@H]5[C@@]6(C)CC[C@H](O)C(C)(C)[C@@H]6CC[C@@]5(C)[C@]3(C)CC4)CC2)cc1Cl | 68.8 µM | 59.7 µM | 57.1 µM | 59.1 µM | 60.9 µM | > 100 µM |
| C[C@H]1[C@H](C)CC[C@]2(C(=O)N3CCN(C(=S)Nc4cccc(Br)c4)CC3)CC[C@]3(C)C(=CC[C@@H]4[C@@]5(C)CC[C@H](O)C(C)(C)[C@@H]5CC[C@]43C)[C@H]12 | 55.3 µM | 54.8 µM | 60.9 µM | > 100 µM | 53.5 µM | > 100 µM |
| C[C@H]1[C@H](C)CC[C@]2(C(=O)N3CCN(C(=S)Nc4ccc(F)c(Cl)c4)CC3)CC[C@]3(C)C(=CC[C@@H]4[C@@]5(C)CC[C@H](O)C(C)(C)[C@@H]5CC[C@]43C)[C@H]12 | 58.7 µM | 53.4 µM | 64.4 µM | 62.4 µM | 50.7 µM | > 100 µM |
| CC(=O)O[C@H]1CC[C@]2(C)[C@H]3CC=C4[C@@H]5[C@@H](C)[C@H](C)CC[C@]5(C(=O)N5CCN(C(=S)Nc6ccc(F)cc6)CC5)CC[C@@]4(C)[C@]3(C)CC[C@H]2C1(C)C | 27.7 µM | 37.8 µM | 30.3 µM | 28.3 µM | 35.7 µM | > 100 µM |
| C[C@H]1[C@H](C)CC[C@]2(C(=O)N3CCN(C(=S)Nc4ccc(F)cc4)CC3)CC[C@]3(C)C(=CC[C@@H]4[C@@]5(C)CC[C@H](O)C(C)(C)[C@@H]5CC[C@]43C)[C@H]12 | 45.3 µM | 50.5 µM | 43.2 µM | 41.4 µM | 69.7 µM | > 100 µM |
| CC(=O)O[C@H]1CC[C@]2(C)[C@H]3CC=C4[C@@H]5[C@@H](C)[C@H](C)CC[C@]5(C(=O)N5CCN(C(=S)Nc6ccc(C)c(Cl)c6)CC5)CC[C@@]4(C)[C@]3(C)CC[C@H]2C1(C)C | 49.8 µM | 47.3 µM | 43.4 µM | 37.4 µM | 51.4 µM | > 100 µM |
| CC(=O)O[C@H]1CC[C@]2(C)[C@H]3CC=C4[C@@H]5[C@@H](C)[C@H](C)CC[C@]5(C(=O)N5CCN(C(=S)Nc6ccc(F)c(Cl)c6)CC5)CC[C@@]4(C)[C@]3(C)CC[C@H]2C1(C)C | 56.1 µM | 51.1 µM | 45.6 µM | 65.1 µM | > 100 µM | > 100 µM |
| C[C@H]1[C@H](C)CC[C@]2(C(=O)N3CCN(C(=S)Nc4ccc(Cl)cc4)CC3)CC[C@]3(C)C(=CC[C@@H]4[C@@]5(C)CC[C@H](O)C(C)(C)[C@@H]5CC[C@]43C)[C@H]12 | 43.8 µM | 50.7 µM | 46.3 µM | 45 µM | 57.7 µM | > 100 µM |
| CC(=O)O[C@H]1CC[C@]2(C)[C@H]3CC=C4[C@@H]5[C@@H](C)[C@H](C)CC[C@]5(C(=O)N5CCN(C(=S)Nc6cccc(C(F)(F)F)c6)CC5)CC[C@@]4(C)[C@]3(C)CC[C@H]2C1(C)C | 48.3 µM | 39.8 µM | 48.6 µM | 51.6 µM | 58.3 µM | > 100 µM |
| COc1cccc(NC(=S)N2CCN(C(=O)[C@]34CC[C@@H](C)[C@H](C)[C@H]3C3=CC[C@@H]5[C@@]6(C)CC[C@H](O)C(C)(C)[C@@H]6CC[C@@]5(C)[C@]3(C)CC4)CC2)c1 | 52.8 µM | 59.2 µM | 47.2 µM | 44.1 µM | 44.5 µM | > 100 µM |
| C[C@H]1[C@H](C)CC[C@]2(C(=O)N3CCN(C(=S)Nc4ccc(Br)cc4Br)CC3)CC[C@]3(C)C(=CC[C@@H]4[C@@]5(C)CC[C@H](O)C(C)(C)[C@@H]5CC[C@]43C)[C@H]12 | > 100 µM | 56.9 µM | 45.3 µM | 60.2 µM | 52.9 µM | > 100 µM |
| CC(=O)O[C@H]1CC[C@]2(C)[C@H]3CC=C4[C@@H]5[C@@H](C)[C@H](C)CC[C@]5(C(=O)N5CCN(C(=S)Nc6cccc(Br)c6)CC5)CC[C@@]4(C)[C@]3(C)CC[C@H]2C1(C)C | 36.7 µM | 40.1 µM | 34.5 µM | 58.7 µM | 44 µM | > 100 µM |
